pIC50: −log10 of the molar value. Active and inactive are the calls of the source. The calls are words filed in the database; no cut-off is given here. Numbered stars: 1 amine (or outer) side, 2 acyl side, 3 side chain; on linkers, the order of the positions; unused ones are H or OH. Square brackets hold non-standard residues; d marks the D form. Peptide text beside a SMILES is read from it. * marks the point of attachment. X7 = O=C([C@H](Cc1ccc(C(O)P(=O)(O)O)cc1)N[*:1])[*:2]; Trp(6-Cl) = N[C@@H](Cc1c[nH]c2cc(Cl)ccc12)C(=O)O; Phe(4-Cl) = N[C@@H](Cc1ccc(Cl)cc1)C(=O)O; X2 = O=C(O)[C@H]1CCCC[C@@H]1C(=O)*; 3Pal = N[C@@H](Cc1cccnc1)C(=O)O
Key:
[1] = Solubility of the compound at >1 mM; assay type: physicochemical
[2] = target: T1, Insulin-like growth factor 1 receptor (Homo sapiens, UniProt P08069); test: Activity at pre-activated human GST-His6-tagged IGF-1R expressed in Sf9 cells assessed as initial phosphorylation rate at 10 uM measured every 2 mins for 60 mins by Michaelis-Menten constant based ADP Quest assay
Procedure, shortened: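 Reaction buffer was the same plus 0.1 mg/mL BSA, with kinase, peptide substrate and detection reagents. Started with ATP; fluorescence read every 2 min for 60 min; 3 independent experiments.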

[3] = target: T1, Insulin-like growth factor 1 receptor; test: Inhibition of pre-activated human GST-His6-tagged IGF-1R expressed in Sf9 cells using Ac-EAEDEPEGDYFEWLE-NHMe as substrate after 25 mins by luminescence assay
[4] = target: T1, Insulin-like growth factor 1 receptor; test: Activity at pre-activated human GST-His6-tagged IGF-1R expressed in Sf9 cells up to 1 mM measured every 2 mins for 60 mins by Michaelis-Menten constant based ADP Quest assay
Procedure, shortened: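 Reactions used the same buffer plus 0.1 mg/mL BSA, pre-activated GST-His6-IGF-1R, peptide substrate titrated up to 1 mM, and ADP Quest reagents. ATP started the reaction. Fluorescence was read every 2 min for 60 min. KM came from a Michaelis-Menten fit, n = 3 independent experiments.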

T1 sequence (P08069 31-736 limits assumed): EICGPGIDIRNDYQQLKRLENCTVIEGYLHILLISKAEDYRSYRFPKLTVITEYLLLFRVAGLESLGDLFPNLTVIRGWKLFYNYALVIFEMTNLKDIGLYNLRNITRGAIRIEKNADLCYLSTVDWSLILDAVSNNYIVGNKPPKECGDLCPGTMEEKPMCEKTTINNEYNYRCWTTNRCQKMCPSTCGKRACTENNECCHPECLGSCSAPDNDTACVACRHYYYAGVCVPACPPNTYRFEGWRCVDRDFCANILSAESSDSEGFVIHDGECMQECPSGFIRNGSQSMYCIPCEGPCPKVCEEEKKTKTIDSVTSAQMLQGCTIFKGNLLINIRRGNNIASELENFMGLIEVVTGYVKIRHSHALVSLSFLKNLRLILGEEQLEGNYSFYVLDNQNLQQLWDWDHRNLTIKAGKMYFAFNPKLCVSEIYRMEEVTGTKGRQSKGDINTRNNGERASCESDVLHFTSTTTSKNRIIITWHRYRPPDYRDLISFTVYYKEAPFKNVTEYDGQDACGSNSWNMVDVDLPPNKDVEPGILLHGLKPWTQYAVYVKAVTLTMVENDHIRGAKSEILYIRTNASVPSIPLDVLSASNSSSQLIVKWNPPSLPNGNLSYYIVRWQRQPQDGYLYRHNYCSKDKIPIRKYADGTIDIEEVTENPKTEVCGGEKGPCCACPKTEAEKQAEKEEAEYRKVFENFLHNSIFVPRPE
T1 sequence (P08069 741-1367 limits assumed): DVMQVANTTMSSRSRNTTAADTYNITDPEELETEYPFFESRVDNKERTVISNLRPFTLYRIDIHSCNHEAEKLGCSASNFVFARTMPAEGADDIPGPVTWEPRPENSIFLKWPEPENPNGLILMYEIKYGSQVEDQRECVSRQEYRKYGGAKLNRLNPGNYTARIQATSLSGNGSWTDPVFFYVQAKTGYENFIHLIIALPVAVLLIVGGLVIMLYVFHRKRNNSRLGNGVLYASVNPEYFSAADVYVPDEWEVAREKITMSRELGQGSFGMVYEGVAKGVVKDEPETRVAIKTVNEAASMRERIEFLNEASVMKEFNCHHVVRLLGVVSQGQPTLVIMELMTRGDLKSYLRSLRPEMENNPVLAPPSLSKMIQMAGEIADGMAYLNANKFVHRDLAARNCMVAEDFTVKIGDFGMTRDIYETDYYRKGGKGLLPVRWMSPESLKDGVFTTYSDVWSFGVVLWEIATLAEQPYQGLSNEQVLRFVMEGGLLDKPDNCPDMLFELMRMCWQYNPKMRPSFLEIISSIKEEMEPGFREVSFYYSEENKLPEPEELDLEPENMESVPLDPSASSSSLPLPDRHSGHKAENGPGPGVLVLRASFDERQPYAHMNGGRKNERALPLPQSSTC

Row | Structure (SMILES) | Activity [2] [nM/s] | further results
1 | CNC(=O)[C@H](Cc1c[nH]c2ccccc12)NC(=O)[C@H](CCC(=O)O)NC(=O)[C@H](Cc1ccccc1)NC(=O)[C@H](Cc1ccc(O)cc1)NC(=O)[C@H](Cc1cccnc1)NC(C)=O | 0.4 | solubility [1]: Insoluble
2 | CNC(=O)[C@@H](Cc1c[nH]c2ccccc12)NC(=O)[C@H](CCC(=O)O)NC(=O)[C@H](Cc1ccccc1)NC(=O)[C@H](Cc1ccc(O)cc1)NC(=O)[C@H](CCC(=O)O)NC(C)=O |  | solubility [1]: Insoluble
3 | CNC(=O)[C@@H](Cc1c[nH]c2ccccc12)NC(=O)[C@H](CCC(=O)O)NC(=O)[C@H](Cc1ccccc1)NC(=O)[C@H](Cc1ccc(O)cc1)NC(=O)[C@H](Cc1cccnc1)NC(C)=O |  | solubility [1]: Insoluble
4 | CNC(=O)[C@H](Cc1ccc(Cl)cc1)NC(=O)[C@H](CCC(=O)O)NC(=O)[C@H](Cc1ccccc1)NC(=O)[C@H](Cc1ccc(O)cc1)NC(=O)[C@H](Cc1cccnc1)NC(C)=O (Ac-[3Pal]YFE[Phe(4-Cl)]-NHMe) |  | solubility [1]: Insoluble
5 | CNC(=O)[C@H](Cc1ccc(Cl)cc1)NC(=O)[C@H](CCC(=O)O)NC(=O)[C@H](Cc1ccccc1)NC(=O)[C@H](Cc1ccc(C(O)P(=O)(O)O)cc1)NC(=O)[C@H](Cc1cccnc1)NC(C)=O (stereo partly drawn) (Ac-[3Pal][X7]FE[Phe(4-Cl)]-NHMe) |  | pIC50 [3]: 3.31
6 | CNC(=O)[C@H](Cc1c[nH]c2ccccc12)NC(=O)[C@H](CCC(=O)O)NC(=O)[C@H](Cc1ccccc1)NC(=O)[C@@H](N)Cc1ccc(O)cc1 (HELM PEPTIDE1{Y.F.E.W.[CN[*:1]]}$$$$V2.0) |  | Activity [4]: inactive
7 | CNC(=O)[C@H](Cc1c[nH]c2cc(Cl)ccc12)NC(=O)CNC(=O)[C@H](Cc1ccccc1)NC(=O)[C@H](Cc1ccc(O)cc1)NC(=O)[C@H](CC(=O)O)NC(C)=O (HELM PEPTIDE1{[ac].D.Y.F.G.[O=C([C@H](Cc1c[nH]c2cc(Cl)ccc12)N[*:1])[*:2]].[CN[*:1]]}$$$$V2.0) | 2.1 | 
8 | CNC(=O)[C@H](Cc1ccc2ccccc2c1)NC(=O)CNC(=O)[C@H](Cc1ccccc1)NC(=O)[C@H](Cc1ccc(O)cc1)NC(=O)[C@H](CC(=O)O)NC(C)=O (HELM PEPTIDE1{[ac].D.Y.F.G.[O=C([C@H](Cc1ccc2ccccc2c1)N[*:1])[*:2]].[CN[*:1]]}$$$$V2.0) | 0.24 | 
9 | CNC(=O)[C@H](Cc1ccc(Cl)c(Cl)c1)NC(=O)CNC(=O)[C@H](Cc1ccccc1)NC(=O)[C@H](Cc1ccc(O)cc1)NC(=O)[C@H](CC(=O)O)NC(C)=O (HELM PEPTIDE1{[ac].D.Y.F.G.[O=C([C@H](Cc1ccc(Cl)c(Cl)c1)N[*:1])[*:2]].[CN[*:1]]}$$$$V2.0) | 0.55 | 
10 | CNC(=O)[C@H](Cc1ccc(Cl)cc1)NC(=O)CNC(=O)[C@H](Cc1ccccc1)NC(=O)[C@H](Cc1ccc(O)cc1)NC(=O)[C@H](CC(=O)O)NC(C)=O (HELM PEPTIDE1{[ac].D.Y.F.G.[O=C([C@H](Cc1ccc(Cl)cc1)N[*:1])[*:2]].[CN[*:1]]}$$$$V2.0) | 0.47 | 
11 | CNC(=O)[C@H](Cc1c[nH]c2cc(Cl)ccc12)NC(=O)[C@H](CCC(=O)O)NC(=O)[C@H](Cc1ccccc1)NC(=O)[C@H](Cc1ccc(O)cc1)NC(=O)[C@H](CCC(=O)O)NC(C)=O (HELM PEPTIDE1{[ac].E.Y.F.E.[O=C([C@H](Cc1c[nH]c2cc(Cl)ccc12)N[*:1])[*:2]].[CN[*:1]]}$$$$V2.0) | 3.3 | 
12 | CNC(=O)[C@H](Cc1ccc(Cl)cc1)NC(=O)[C@H](CCC(=O)O)NC(=O)[C@H](Cc1ccccc1)NC(=O)[C@H](Cc1ccc(O)cc1)NC(=O)[C@H](CCC(=O)O)NC(C)=O (HELM PEPTIDE1{[ac].E.Y.F.E.[O=C([C@H](Cc1ccc(Cl)cc1)N[*:1])[*:2]].[CN[*:1]]}$$$$V2.0) | 0.26 | 
13 | CNC(=O)[C@H](Cc1ccccc1)NC(=O)[C@H](CCC(=O)O)NC(=O)[C@H](Cc1ccccc1)NC(=O)[C@H](Cc1ccc(O)cc1)NC(=O)[C@H](CC(N)=O)NC(C)=O (HELM PEPTIDE1{[ac].N.Y.F.E.F.[CN[*:1]]}$$$$V2.0) | 0.46 | 
14 | CNC(=O)[C@H](Cc1c[nH]c2ccccc12)NC(=O)[C@H](CCC(=O)O)NC(=O)[C@H](Cc1ccccc1)NC(=O)[C@H](Cc1ccc(O)cc1)NC(=O)[C@H](CC(N)=O)NC(C)=O (HELM PEPTIDE1{[ac].N.Y.F.E.W.[CN[*:1]]}$$$$V2.0) | 2.8 | 
15 | CNC(=O)[C@H](Cc1c[nH]c2ccccc12)NC(=O)[C@H](CCC(=O)O)NC(=O)[C@H](Cc1ccccc1)NC(=O)[C@H](Cc1ccc(O)cc1)NC(C)=O (HELM PEPTIDE1{[ac].Y.F.E.W.[CN[*:1]]}$$$$V2.0) | 0.17 | 
16 | CNC(=O)[C@H](Cc1ccc(Cl)cc1)NC(=O)[C@H](CCC(=O)O)NC(=O)[C@H](Cc1ccccc1)NC(=O)[C@H](Cc1ccc(O)cc1)NC(=O)[C@H]1CCCC[C@@H]1C(=O)O (X2-YFE[Phe(4-Cl)]-NHMe) | 4 | 
17 | CNC(=O)[C@H](Cc1c[nH]c2cc(Cl)ccc12)NC(=O)[C@H](CCC(=O)O)NC(=O)[C@H](Cc1ccccc1)NC(=O)[C@H](Cc1ccc(O)cc1)NC(=O)[C@H]1CCCC[C@@H]1C(=O)O (X2-YFE[Trp(6-Cl)]-NHMe) | 7.5 | 

From ChEMBL document CHEMBL2146397, “The Substrate-Activity-Screening methodology applied to receptor tyrosine kinases: a proof-of-concept study” (Eur J Med Chem, 2012)
